Measurements from ChEMBL document CHEMBL2157880, “Synthesis, antimycobacterial and antibacterial activity of ciprofloxacin derivatives containing a N-substituted benzyl moiety” (2012).
Converted amounts (≈) assume the structure as drawn.

Test system: Pseudomonas aeruginosa
Test: Antibacterial activity against Pseudomonas aeruginosa 10-15 after 18 to 24 hrs by NCCLS method
Type: functional
In short: (§1)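 Standard NCCLS (M100-S11) MIC testing against Gram-positive and Gram-negative strains. Plates were incubated at 35 °C for 18–24 h. The MIC was read as the lowest concentration giving complete inhibition of visible bacterial growth.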

SMILES	MIC [µg/mL]
O=C(O)c1cn(C2CC2)c2cc(N3CCN(Cc4ccc5c(c4)OCCO5)CC3)c(F)cc2c1=O	32 (≈ 66.7 µM)

Test system: Staphylococcus epidermidis
Test: Antibacterial activity against methicillin-sensitive Staphylococcus epidermidis 10-15 after 18 to 24 hrs by NCCLS method
Type: functional
In short: (§2)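 Incubated at 35 °C for 18–24 h under NCCLS (M100-S11) standards. MIC was read as the lowest concentration giving complete inhibition of visible bacterial growth.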

SMILES	MIC [µg/mL]
O=C(O)c1cn(C2CC2)c2cc(N3CCN(Cc4ccc5c(c4)OCCO5)CC3)c(F)cc2c1=O	8 (≈ 16.7 µM)

Test system: Pseudomonas aeruginosa
Test: Antibacterial activity against Pseudomonas aeruginosa 10-12 after 18 to 24 hrs by NCCLS method
Type: functional
In short: as §1

SMILES	MIC [µg/mL]
O=C(O)c1cn(C2CC2)c2cc(N3CCN(Cc4ccc5c(c4)OCCO5)CC3)c(F)cc2c1=O	16 (≈ 33.4 µM)

Test system: Escherichia coli
Test: Antibacterial activity against Escherichia coli 10-3 after 18 to 24 hrs by NCCLS method
Type: functional
In short: as §1

SMILES	MIC [µg/mL]
O=C(O)c1cn(C2CC2)c2cc(N3CCN(Cc4ccc5c(c4)OCCO5)CC3)c(F)cc2c1=O	16 (≈ 33.4 µM)

Test system: Klebsiella pneumoniae
Test: Antibacterial activity against Klebsiella pneumoniae 10-4 after 18 to 24 hrs by NCCLS method
Type: functional
In short: as §1

SMILES	MIC [µg/mL]
O=C(O)c1cn(C2CC2)c2cc(N3CCN(Cc4ccc5c(c4)OCCO5)CC3)c(F)cc2c1=O	> 128

Test system: Staphylococcus aureus
Test: Antibacterial activity against methicillin-resistant Staphylococcus aureus 10-13 after 18 to 24 hrs by NCCLS method
Type: functional
In short: as §2

SMILES	MIC [µg/mL]
O=C(O)c1cn(C2CC2)c2cc(N3CCN(Cc4ccc5c(c4)OCCO5)CC3)c(F)cc2c1=O	16 (≈ 33.4 µM)

Test system: Staphylococcus aureus
Test: Antibacterial activity against methicillin-sensitive Staphylococcus aureus 10-13 after 18 to 24 hrs by NCCLS method
Type: functional
In short: as §1

SMILES	MIC [µg/mL]
O=C(O)c1cn(C2CC2)c2cc(N3CCN(Cc4ccc5c(c4)OCCO5)CC3)c(F)cc2c1=O	0.25 (≈ 0.521 µM)

Test system: Escherichia coli
Test: Antibacterial activity against Escherichia coli 10-1 after 18 to 24 hrs by NCCLS method
Type: functional
In short: as §1

SMILES	MIC [µg/mL]
O=C(O)c1cn(C2CC2)c2cc(N3CCN(Cc4ccc5c(c4)OCCO5)CC3)c(F)cc2c1=O	> 128

Test system: Klebsiella pneumoniae
Test: Antibacterial activity against extended spectrum beta-lactamases producing Klebsiella pneumoniae 10-3 after 18 to 24 hrs by NCCLS method
Type: functional
In short: as §1

SMILES	MIC [µg/mL]
O=C(O)c1cn(C2CC2)c2cc(N3CCN(Cc4ccc5c(c4)OCCO5)CC3)c(F)cc2c1=O	> 128

Test system: Enterococcus faecalis
Test: Antibacterial activity against Enterococcus faecalis 10-5 after 18 to 24 hrs by NCCLS method
Type: functional
In short: as §1

SMILES	MIC [µg/mL]
O=C(O)c1cn(C2CC2)c2cc(N3CCN(Cc4ccc5c(c4)OCCO5)CC3)c(F)cc2c1=O	4 (≈ 8.34 µM)

Test system: Klebsiella pneumoniae
Test: Antibacterial activity against Klebsiella pneumoniae 10-2 after 18 to 24 hrs by NCCLS method
Type: functional
In short: as §1

SMILES	MIC [µg/mL]
O=C(O)c1cn(C2CC2)c2cc(N3CCN(Cc4ccc5c(c4)OCCO5)CC3)c(F)cc2c1=O	> 128

Test system: Staphylococcus aureus
Test: Antibacterial activity against methicillin-resistant Staphylococcus aureus 10-15 after 18 to 24 hrs by NCCLS method
Type: functional
In short: as §2

SMILES	MIC [µg/mL]
O=C(O)c1cn(C2CC2)c2cc(N3CCN(Cc4ccc5c(c4)OCCO5)CC3)c(F)cc2c1=O	4 (≈ 8.34 µM)

Test system: Staphylococcus aureus
Test: Antibacterial activity against Staphylococcus aureus ATCC 2592 after 18 to 24 hrs by NCCLS method
Type: functional
In short: as §1

SMILES	MIC [µg/mL]
O=C(O)c1cn(C2CC2)c2cc(N3CCN(Cc4ccc5c(c4)OCCO5)CC3)c(F)cc2c1=O	0.125 (≈ 0.261 µM)

Test system: Escherichia coli
Test: Antibacterial activity against Escherichia coli ATCC 25922 after 18 to 24 hrs by NCCLS method
Type: functional
In short: as §1

SMILES	MIC [µg/mL]
O=C(O)c1cn(C2CC2)c2cc(N3CCN(Cc4ccc5c(c4)OCCO5)CC3)c(F)cc2c1=O	0.125 (≈ 0.261 µM)

Test system: Enterococcus faecium
Test: Antibacterial activity against Enterococcus faecium 10-9 after 18 to 24 hrs by NCCLS method
Type: functional
In short: as §1

SMILES	MIC [µg/mL]
O=C(O)c1cn(C2CC2)c2cc(N3CCN(Cc4ccc5c(c4)OCCO5)CC3)c(F)cc2c1=O	32 (≈ 66.7 µM)

Test system: Pseudomonas aeruginosa
Test: Antibacterial activity against Pseudomonas aeruginosa 10-9 after 18 to 24 hrs by NCCLS method
Type: functional
In short: as §1

SMILES	MIC [µg/mL]
O=C(O)c1cn(C2CC2)c2cc(N3CCN(Cc4ccc5c(c4)OCCO5)CC3)c(F)cc2c1=O	64 (≈ 133 µM)

Test system: Streptococcus pneumoniae
Test: Antibacterial activity against Streptococcus pneumoniae 10-6 after 18 to 24 hrs by NCCLS method
Type: functional
In short: as §1

SMILES	MIC [µg/mL]
O=C(O)c1cn(C2CC2)c2cc(N3CCN(Cc4ccc5c(c4)OCCO5)CC3)c(F)cc2c1=O	32 (≈ 66.7 µM)

Test system: Streptococcus pneumoniae
Test: Antibacterial activity against Streptococcus pneumoniae 10-1 after 18 to 24 hrs by NCCLS method
Type: functional
In short: as §1

SMILES	MIC [µg/mL]
O=C(O)c1cn(C2CC2)c2cc(N3CCN(Cc4ccc5c(c4)OCCO5)CC3)c(F)cc2c1=O	1 (≈ 2.09 µM)

Test system: Enterococcus faecium
Test: Antibacterial activity against Enterococcus faecium 10-6 after 18 to 24 hrs by NCCLS method
Type: functional
In short: as §1

SMILES	MIC [µg/mL]
O=C(O)c1cn(C2CC2)c2cc(N3CCN(Cc4ccc5c(c4)OCCO5)CC3)c(F)cc2c1=O	2 (≈ 4.17 µM)
